According to ChEMBL document CHEMBL1144391, “New pyrazolo[1',5':1,6]pyrimido[4,5-d]pyridazin-4(3H)-ones as potent and selective PDE5 inhibitors” (Bioorg Med Chem Lett, 2005):

Columns and labels:
[1] = biological target: T1, cGMP-specific 3',5'-cyclic phosphodiesterase (Homo sapiens, UniProt O76074); experiment: Percentage inhibition of human Phosphodiesterase 5 at 20 uM (n=2-3)
How it was run: (§1)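 Phosphodiesterase 5 purified from human platelets; activity measured by a two-step cyclic nucleotide phosphodiesterase procedure. Percent inhibition recorded at the single stated concentration.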

[2] = biological target: T2, Phosphodiesterase 6 (Bos taurus) (UniProt P23439+P16586+P11541+P22571+P04972+Q95142); experiment: Percentage inhibition of bovine Phosphodiesterase 6 at 0.2 uM (n=2-3); format: protein assay
How it was run: (§2)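 Enzyme purified from bovine retinas; cyclic nucleotide phosphodiesterase activity measured by a two-step procedure. Values are either IC50 or percent inhibition at the single test concentration stated.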

[3] = biological target: Phosphodiesterase 6; experiment: Inhibition of bovine Phosphodiesterase 6 (n=2-3); format: protein assay, Bos taurus
[4] = biological target: T1, cGMP-specific 3',5'-cyclic phosphodiesterase; experiment: Inhibition of human Phosphodiesterase 5 (n=2-3)
[5] = biological target: T2, Phosphodiesterase 6 (Bos taurus); experiment: Percentage inhibition of bovine Phosphodiesterase 6 at 2 uM (n=2-3); format: protein assay; how it was run: as §2
[6] = biological target: T1, cGMP-specific 3',5'-cyclic phosphodiesterase; experiment: Percentage inhibition of human Phosphodiesterase 5 at 2 uM (n=2-3); how it was run: as §1
[7] = Half-life was observed; format: ADME
[8] = biological target: T1, cGMP-specific 3',5'-cyclic phosphodiesterase; experiment: Percentage inhibition of human Phosphodiesterase 5 at 0.2 uM (n=2-3); how it was run: as §1

| Structure (SMILES) | IC50 [4] [µM] | inhibition [5] [%] | also measured |
| --- | --- | --- | --- |
| Cc1nn(Cc2ccccc2)c(=O)c2nc(C)n3nc(-c4ccc([N+](=O)[O-])cc4)cc3c12 |  |  | inhibition [1]: 65.5%; inhibition [2]: 14.4% |
| Cc1nn(Cc2ccccc2)c(=O)c2nc(/C=C/C(=O)O)n3nc(-c4ccccc4)cc3c12 | 0.32 |  | IC50 [3]: 0.58 µM |
| COCc1nc2c(=O)n(Cc3ccccc3)nc(C)c2c2cc(-c3ccccc3)nn12 | 0.1 | 53.3 |  |
| Cc1nn(Cc2ccccc2)c(=O)c2nc(CCCC(=O)O)n3nc(-c4ccccc4)cc3c12 | 0.03 |  | IC50 [3]: 0.11 µM |
| Cc1nn(Cc2ccccc2)c(=O)c2nc(-c3ccncc3)n3nc(-c4ccccc4)cc3c12 |  | -4.8 | inhibition [6]: 69% |
| Cc1nn(Cc2ccccc2)c(=O)c2nc(-c3cccnc3)n3nc(-c4ccccc4)cc3c12 | 0.18 | 17.7 |  |
| Cc1nn(Cc2ccccc2)c(=O)c2nc(Cc3ccccc3)n3nc(-c4ccccc4)cc3c12 |  | 13.6 | inhibition [6]: 22.5% |
| CSCc1nc2c(=O)n(Cc3ccccc3)nc(C)c2c2cc(-c3ccccc3)nn12 | 0.1 | 38.1 |  |
| Cc1nn(Cc2ccccc2)c(=O)c2nc(Cc3ccncc3)n3nc(-c4ccccc4)cc3c12 | 0.45 | 20.4 |  |
| Cc1nn(CC2CCCCC2)c(=O)c2nc(C)n3nc(-c4ccccc4)cc3c12 | 3.1 |  | IC50 [3]: 11 µM |
| Cc1cccc(-c2nc3c(=O)n(Cc4ccccc4)nc(C)c3c3cc(-c4ccccc4)nn23)c1 | 0.075 | 11.5 |  |
| Cc1nn(Cc2ccccc2)c(=O)c2nc(C)n3nc(C(C)(C)C)cc3c12 |  |  | inhibition [6]: 31% |
| CCC(C)c1nc2c(=O)n(Cc3ccccc3)nc(C)c2c2cc(-c3ccccn3)nn12 (centres undefined) | 0.039 | 34.6 |  |
| CN1CC(=O)N2[C@H](c3ccc4c(c3)OCO4)c3[nH]c4ccccc4c3C[C@@H]2C1=O |  |  | half-life [7]: > 17 h |
| Cc1nn(Cc2ccccc2)c(=O)c2nc(-c3ccccc3)n3nc(-c4ccccc4)cc3c12 | 0.081 |  | IC50 [3]: 2.8 µM |
| CCC(C)c1nc2c(=O)n(Cc3ccccc3)nc(C)c2c2cc(-c3ccccc3)nn12 (centres undefined) | 0.034 | 42.5 |  |
| Cc1nn(Cc2ccccc2)c(=O)c2nc(CCc3ccccc3)n3nc(-c4ccccc4)cc3c12 | 0.98 |  | IC50 [3]: 30 µM |

| Structure (SMILES) | IC50 [4] [µM] | inhibition [5] [%] | also measured |
| --- | --- | --- | --- |
| Cc1nn(Cc2ccccc2)c(=O)c2nc(CCCCC(=O)O)n3nc(-c4ccccc4)cc3c12 | 0.09 |  | IC50 [3]: 0.063 µM |
| Cc1nn(Cc2ccccc2)c(=O)c2nc(C)n3nc(-c4ccc(N)cc4)cc3c12 | 0.92 | 4.5 |  |
| Cc1nn(Cc2ccccc2)c(=O)c2nc(-c3ccccn3)n3nc(-c4ccccc4)cc3c12 | 0.081 | 21.3 |  |
| Cc1nn(Cc2ccccc2)c(=O)c2nc(C)n3nc(-c4ccc5c(c4)OCO5)cc3c12 |  |  | IC50 [3]: 78 µM |
| Cc1nn(Cc2ccccc2)c(=O)c2nc(CC3CCCCC3)n3nc(-c4ccccc4)cc3c12 |  | 19.2 | inhibition [6]: 33.6% |
| CCC(CC)c1nc2c(=O)n(Cc3ccccc3)nc(C)c2c2cc(-c3ccccc3)nn12 | 0.067 | 37.4 |  |
| Cc1ccccc1-c1nc2c(=O)n(Cc3ccccc3)nc(C)c2c2cc(-c3ccccc3)nn12 |  |  | inhibition [6]: 55.1% |
| Cc1nn(Cc2ccccc2)c(=O)c2nc(CCC(=O)O)n3nc(-c4ccccc4)cc3c12 | 0.43 |  | IC50 [3]: 0.59 µM |
| Cc1nn(Cc2ccc([N+](=O)[O-])cc2)c(=O)c2nc(C)n3nc(-c4ccccc4)cc3c12 |  | 10.4 | inhibition [1]: 65.9% |
| Cc1nn(Cc2cccc(OP(=O)(O)O)c2)c(=O)c2nc(C)n3nc(-c4ccccc4)cc3c12 | 0.23 |  | inhibition [2]: 28.6% |
| CCOCc1nc2c(=O)n(Cc3ccccc3)nc(C)c2c2cc(-c3ccccc3)nn12 | 0.35 | 45 |  |
| Cc1nn(Cc2ccccc2)c(=O)c2nc(C)n3nc(-c4ccccn4)cc3c12 | 0.27 |  | IC50 [3]: 10 µM |
| Cc1nn(-c2ccccc2)c(=O)c2nc(C)n3nc(-c4ccccc4)cc3c12 |  |  | inhibition [8]: 11.9%; inhibition [2]: 3.7% |
| CCC(C)c1nc2c(=O)n(Cc3cccc(OP(=O)(O)O)c3)nc(C)c2c2cc(-c3ccccc3)nn12 (centres undefined) | 0.059 | 66.9 |  |
| Cc1nn(Cc2ccc(N)cc2)c(=O)c2nc(C)n3nc(-c4ccccc4)cc3c12 | 1.1 |  | IC50 [3]: 2 µM |
| Cc1nn(Cc2ccccc2)c(=O)c2nc(CC3CCCC3)n3nc(-c4ccccc4)cc3c12 |  | 4.2 | inhibition [6]: 18.2% |
| Cc1nn(Cc2ccccc2)c(=O)c2nc(C)n3nc(-c4ccccc4)cc3c12 | 0.16 | 25 |  |
